# From PubChem BioAssay
# AI-2 QS mod – modulators of Vibrio harveyi AI-2 quorum sensing system; Vibrio harveyi JMH597 AI-2 luminescence/OD600 ratio, 9 h; active compounds read low; strain lacks LuxN and CqsS sensors; 0 = neutral-control median; activity change, % at 7.5 µM; 0.4% of 300,000 active; in the data active means activity change below about -75%, passing the limit was not always enough; inconclusive means no clear call, values can overlap the other calls;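 further: luminescence divided by OD600 gain over 9 h not by final OD600 alone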
# T cruzi inh – T. cruzi replication inhibition; AID 1885; 1.4% of 300,000 active; T. cruzi beta-gal in NIH3T3, luminescence, 90 h; inhibition, % (no concentration beside the values);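 active means mean inhibition across valid replicates above about 55%, limit read from the data; inconclusive means mean below that limit but half or more replicates reach it; inactive means mean below it, under half of replicates reach it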;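 further: signal also drops with host cell toxicity which is not excluded here; higher percent means less beta-gal luminescence so fewer parasites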
#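 assay system = mouse NIH/3T3 fibroblasts infected with β-gal-expressing T. cruzi Tulahuen C4 | input = 5,000 NIH/3T3 host cells per well | buffer or medium = DMEM plus 2% FBS | timing = 3 h host attachment, then at least 90 h co-culture | measured by = GalScreen luminescence, 60 min | evaluation = luminescence reflecting intracellular parasite burden, expressed as percent inhibition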
# CendR NRP1 mod – modulators of CendR peptide binding to human neuropilin-1; O14786; FAM-RPARPAR peptide binding to NRP-1, fluorescence polarization; inhibition, % at 25 µM; 0.85% of 360,000 active;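 active means inhibition or corrected inhibition above about 18%, plus a signal ratio from 0.5 to 1.5, limit read from the data, passing the limit was not always enough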
# Target sequence (O14786 whole entry, looked up): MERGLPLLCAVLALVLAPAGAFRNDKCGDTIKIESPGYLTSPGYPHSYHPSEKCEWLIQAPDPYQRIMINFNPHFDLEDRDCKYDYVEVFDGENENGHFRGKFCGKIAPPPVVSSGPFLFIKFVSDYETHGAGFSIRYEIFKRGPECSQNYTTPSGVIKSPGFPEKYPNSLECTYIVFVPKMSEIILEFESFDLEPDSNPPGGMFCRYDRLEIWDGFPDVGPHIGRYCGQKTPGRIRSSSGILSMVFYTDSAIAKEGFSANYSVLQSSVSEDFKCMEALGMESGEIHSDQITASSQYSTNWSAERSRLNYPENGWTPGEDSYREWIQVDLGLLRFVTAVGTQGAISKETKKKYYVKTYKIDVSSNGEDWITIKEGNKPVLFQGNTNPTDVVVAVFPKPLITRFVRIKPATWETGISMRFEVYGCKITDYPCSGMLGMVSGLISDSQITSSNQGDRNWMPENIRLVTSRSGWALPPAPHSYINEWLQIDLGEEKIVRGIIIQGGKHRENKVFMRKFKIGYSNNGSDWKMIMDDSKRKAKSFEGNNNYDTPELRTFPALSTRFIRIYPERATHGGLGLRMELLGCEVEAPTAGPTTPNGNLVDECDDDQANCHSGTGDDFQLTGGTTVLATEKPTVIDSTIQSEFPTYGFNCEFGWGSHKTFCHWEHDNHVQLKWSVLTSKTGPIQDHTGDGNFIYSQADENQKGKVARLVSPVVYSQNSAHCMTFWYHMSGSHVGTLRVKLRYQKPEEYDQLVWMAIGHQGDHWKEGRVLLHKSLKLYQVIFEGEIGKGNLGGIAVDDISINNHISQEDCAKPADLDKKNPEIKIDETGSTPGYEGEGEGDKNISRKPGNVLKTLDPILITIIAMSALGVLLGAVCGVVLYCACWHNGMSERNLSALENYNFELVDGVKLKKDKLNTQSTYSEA
# V-ATPase pH – regulators of yeast V-ATPase proton transport; S. cerevisiae, pHLuorin cytosolic pH fluorescence; response, % at 10 µM; 0.37% of 350,000 active; in the data active means response mostly above about 7.3%, no sharp cut-off; inactive means mostly below about 5.4%; further: actives read high
# CR mimetic SO – caloric restriction mimetics inhibiting age-related superoxide in yeast | 0.18% of 330,000 active | S. cerevisiae aged cells, superoxide DHE fluorescence; active compounds read low | superoxide response (% of plate mean), % at 10 µM;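 active means superoxide response under a set limit, about three screen SD below normal, cut at about 65% in these data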;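 further: yeast aged for seven days with compound at 30 °C before DHE staining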
# HIF activator – HIF pathway transcriptional activation; U2OS HRE-luciferase reporter, luminescence; normalized: DMSO 0%, desferrioxamine 100%; activation, % at 7.5 µM (by protocol); 0.32% of 300,000 active; AID 1910;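 active means mean activation of at least 10% of the iron chelator positive control signal, with at least half of replicates also reaching 10%; inconclusive means mean and replicate majority disagree about reaching 10%; inactive means mean and most replicates under 10%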
# Hits are given with their value; . = inactive; ? = inconclusive; / = no result shown. Most compounds without a hit are left out; they make up all but 3% or so of the library.
SMILES,AI-2 QS mod,T cruzi inh,CendR NRP1 mod,V-ATPase pH,CR mimetic SO,HIF activator
COc1ccc(CCC(=O)NNC(=O)Nc2ccc(OC)c(OC)c2)cc1,.,.,.,.,.,.
Cc1cc(C)n2nc(S(=O)(=O)N(CC(C)C)CC(C)C)nc2n1,.,.,.,.,.,.
O=C(c1ccc(F)cc1)N(Cc1cccs1)C1CCS(=O)(=O)C1 (stereo unspecified),.,.,.,.,.,167
O=C(NNC(=O)C1CC1c1ccccc1)c1ccccc1F (stereo unspecified),.,.,.,.,.,.
CCOC(=O)CN(C(=O)COc1nc(C)cc(C)c1C#N)c1cccc(Cl)c1,.,.,.,.,.,25
CN(CC(=O)Nc1ccccc1Oc1ccccc1)Cc1ccccc1F,.,.,.,.,.,129
O=C(c1cc(COc2ccc(F)cc2Cl)on1)N(Cc1ccncc1)CC1CCCO1 (stereo unspecified),.,70,.,.,.,.
O=C(Nc1nc(-c2ccccc2)cs1)c1ccc2c(c1)S(=O)(=O)c1ccccc1C2=O,.,.,.,.,.,.
O=C(NNc1ncnc2c1cnn2-c1ccc(F)cc1)c1ccco1,.,.,29.3,.,.,.
CCCCN(C(=O)c1ccc2c(c1)NC(=O)CS2)c1ccccc1,/,/,.,.,.,/
COC(=O)[C@H](CCSC)NC(=O)Nc1ccc(OC)c(Cl)c1,.,.,24,.,.,.
CCC1(c2ccccc2)NC(=O)N(CC(=O)NNC(=O)c2ccoc2C)C1=O (stereo unspecified),.,.,.,.,.,.
Cc1cc(C)c(S(=O)(=O)N2CCN(c3ccc([N+](=O)[O-])c(-n4nc(C)cc4C)c3)CC2)c(C)c1,.,61,.,.,.,.
COc1ccccc1CNC(=O)C12CC3CC(CC(C3)C1)C2,.,.,.,.,62,.
CCOC(=O)NNC(=S)Nc1c(C)n(C)n(-c2ccccc2)c1=O,.,.,.,.,.,.
Cc1[nH]c2c(Cl)cccc2c(=O)c1CN1CCCC1,.,.,20,.,.,.
O=C(CCC(=O)N(CC(=O)NC1CCCCC1)c1ccc(F)cc1)Nc1nccs1,.,.,.,.,.,.
O=C(O)c1ccc(N/N=C/C2=Cc3ccccc3OC2)cc1,-91,.,.,.,.,.
Cc1ccc(-c2csc(N)n2)cc1,/,/,.,.,/,/
CCOC(=O)/C(=N\Nc1cccc(C(F)(F)F)c1)N1CCOCC1,.,.,.,.,.,708
C=C1N(C)c2cc([N+](=O)[O-])c(N)cc2C1(C)C,.,68,.,.,.,.
COc1ccc(C(=O)NC(Nc2ccccc2)C(Cl)(Cl)Cl)cc1 (stereo unspecified),.,.,.,.,.,.
O=C(CS(=O)(=O)c1ccc(F)cc1)N1CCOCC1,.,.,.,.,.,.
CN(C)CCCN(C(=O)c1ccc(S(=O)(=O)N2CCc3ccccc32)cc1)c1nc2c(Cl)cccc2s1,.,55,.,.,.,.
Nc1nc(-c2ccc([N+](=O)[O-])cc2)c(C(=O)Nc2ccc(Cl)cc2)s1,.,.,.,.,.,.
SMILES,AI-2 QS mod,T cruzi inh,CendR NRP1 mod,V-ATPase pH,CR mimetic SO,HIF activator
CC(C)CN(CCNC(=O)c1cn(C)c2ccc(S(=O)(=O)N3CCCC3)cc2c1=O)CC(C)C,.,.,.,.,.,184
O=C(C#Cc1ccccc1)Nc1ccccc1F,-86.9,.,.,.,.,.
O=C(CCOc1ccccc1)N1CCCC(Nc2ccccc2)C1 (stereo unspecified),/,/,.,.,/,/
c1ccc(CSC2=NNC(c3ccccn3)S2)cc1 (stereo unspecified),.,63.3,.,.,.,13.9
O=C(Nc1ccc(C(=O)O)cc1)/C(=C\c1ccc2c(c1)OCO2)NC(=O)c1ccc(Br)cc1,.,.,.,.,.,.
CN(C(=O)CSc1ncnc2ccccc12)C1CCS(=O)(=O)C1 (stereo unspecified),/,/,.,.,.,/
O=C(CSc1cccc2cccnc12)N1CCCC1,.,61,.,.,.,.
Cc1ccc(NC(=O)CN(C)C(C)C(=O)N2CC(C)CC(C)C2)cc1 (stereo unspecified),/,/,.,.,.,/
Fc1ccc(-c2cnc(-c3cccs3)o2)cc1,.,.,.,.,.,.
CSc1ncccc1C(=O)Nc1cccc(S(=O)(=O)N2CCCC2)c1,/,/,.,.,.,/
COc1ccc(Nc2nc(NCC3CCCO3)c3ccccc3n2)c(OC)c1 (stereo unspecified),.,68.4,.,.,.,.
CCCNC(=S)Nc1cccc(C(F)(F)F)c1,.,.,25,.,.,.
Cc1onc(-c2ccccc2Cl)c1C(=O)O/N=C(\N)c1cccc([N+](=O)[O-])c1,/,/,.,.,/,/
Cc1ccc(CSc2nc3ccncc3[nH]2)cc1,-76.9,.,.,.,.,.
Cn1ccc(CC(=O)N2CCC(N3CCC(C(=O)N4CCCC4)CC3)CC2)c1,.,.,.,.,.,.
CC1S/C(=N\N=C\c2cccc([N+](=O)[O-])c2)N(C(C)(C)C)C1=O (stereo unspecified),.,.,.,.,.,.
Cc1cc(NC(=O)CSc2nnc(COc3cccc(C)c3C)n2C)no1,.,.,.,.,.,.
COc1cc2c(cc1OC)[C@H](C)N(C(=O)CSc1nc(O)c(C(C)C)c(=O)[nH]1)CC2,.,.,.,.,.,.
Cc1ccc2[nH]c3c(=O)n(CC(=O)NCCCN(C)Cc4ccccc4)ncc3c2c1,.,.,.,.,.,66.3
O=C(CCNC(=O)c1ccc(Br)cc1)NCc1cccnc1,.,.,.,.,.,.
O=C(N/N=C\c1ccc([N+](=O)[O-])o1)c1cncc(Br)c1,.,58,.,.,.,.
O=C(Nc1ccccc1)c1sccc1Oc1ccc([N+](=O)[O-])cc1F,.,63.2,.,.,.,.
CC(=O)Nc1ccc(Nc2cc(C(C)C)nc3c(-c4ccccc4)c(C)nn23)cc1,.,68,.,.,.,.
CC(=O)Nc1ccc(N=Nc2ccccc2)cc1,.,.,.,.,.,.
Nc1ccccc1Nc1cc(-c2cccc(Cl)c2)nn1-c1ccccc1,.,57,.,.,.,.
CCCCCCOC(=O)C(C#N)c1nc2ccccc2nc1N1CCN(C)CC1 (stereo unspecified),.,68,.,.,.,.
COc1ccccc1CNC(=O)C(=O)c1cn(CC(=O)N2CCCCC2)c2ccccc12,/,/,.,.,/,/
CN(Cc1ccco1)S(=O)(=O)c1ccc(CN2C(=O)c3cccnc3C2=O)s1,.,.,.,13,.,/
Cc1ccc(OCC(=O)Nc2sc3c(c2C#N)CC(C)(C)NC3(C)C)cc1,.,.,.,13,.,.
